Legend:
Mus musculus [1] = assay: […] anticancer activity against B6D2F-1 mice bearing P388 leukemia measured by the average weight change(g) after day 11 at an intravenous dose of 8(mg/kg).; type: functional
Procedure, shortened: (§1)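 Male B6D2F1 mice (8 weeks old, 20–25 g) were implanted iv on day 0 with P388/0 ascites cells (0.2 mL; ascites:saline 1.10), which grew in the liver. Drug was given iv via the tail vein, Q2Dx5, on days 1, 3, 5, 7 and 9. Groups had 4–5 mice. Day 1 value is mean body weight; later days are weight change.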

Mus musculus [2] = assay: […] anticancer activity against B6D2F-1 mice bearing P388 leukemia measured by the Average survival time(day+/-SD) at an intravenous dose of 12(mg/kg).; type: functional
Procedure, shortened: (§2)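 Male B6D2F1 mice, 8 weeks old, 20–25 g. P388/0 ascites cells (0.2 mL, ascites:saline 1.10) were implanted iv on day 0, and the tumor grew in the liver. Drug was given iv by tail vein on days 1, 3, 5, 7 and 9 (Q2Dx5), with 4–5 mice per group. Survival time was scored as 8 a.m. (0.0), 1 p.m. (0.25) or 5 p.m. (0.5) deaths. %ILS was averaged against untreated controls, and toxic deaths were counted.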

Mus musculus [3] = assay: […] anticancer activity against B6D2F-1 mice bearing P388 leukemia measured by the Average survival time(day+/-SD) at an intravenous dose of 18(mg/kg).; type: functional; procedure, shortened: as §2
Mus musculus [4] = assay: […] anticancer activity against B6D2F-1 mice bearing P388 leukemia measured by the average weight change(g) after day 11 at an intravenous dose of 12(mg/kg).; type: functional; procedure, shortened: as §1
Mus musculus [5] = assay: […] anticancer activity against B6D2F-1 mice bearing P388 leukemia measured by the increase in lifespan(%) at an intravenous dose of 12(mg/kg).; type: functional; procedure, shortened: as §2
Mus musculus [6] = assay: […] anticancer activity against B6D2F-1 mice bearing P388 leukemia measured by the increase in lifespan(%) at an intravenous dose of 18(mg/kg).; type: functional; procedure, shortened: as §2
Mus musculus [7] = assay: […] anticancer activity against B6D2F-1 mice bearing P388 leukemia measured by the average body weight(g) after day 1 at an intravenous dose of 8(mg/kg).
Mus musculus [8] = assay: […] anticancer activity against B6D2F-1 mice bearing P388 leukemia measured by the average body weight(g) after day 1 at an intravenous dose of 12(mg/kg).
Mus musculus [9] = assay: […] anticancer activity against B6D2F-1 mice bearing P388 leukemia measured by the average weight change(g) after day 9 at an intravenous dose of 8(mg/kg).; type: functional
Procedure, shortened: (§3)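 Male B6D2F1 mice (8 weeks old, 20–25 g) were implanted iv on day 0 with P388/0 ascites cells (0.2 mL; ascites:saline = 1.10). Tumor grew in the liver. Drug was given iv via the tail vein, Q2Dx5, on days 1, 3, 5, 7 and 9. Body weight was recorded on days 1, 7, 9 and 11 and reported as the average change (g).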

Mus musculus [10] = assay: […] anticancer activity against B6D2F-1 mice bearing P388 leukemia measured by the average survival time(day+/-SD) at an intravenous dose of 8(mg/kg)..; type: functional; procedure, shortened: as §2
Mus musculus [11] = assay: […] anticancer activity against B6D2F-1 mice bearing P388 leukemia measured by the average weight change(g) after day 7 at an intravenous dose of 8(mg/kg).; type: functional; procedure, shortened: as §3
Mus musculus [12] = assay: […] anticancer activity against B6D2F-1 mice bearing P388 leukemia measured by the increase in lifespan(%) at an intravenous dose of 8(mg/kg)..; type: functional; procedure, shortened: as §2
Mus musculus [13] = assay: […] anticancer activity against B6D2F-1 mice bearing P388 leukemia measured by the average weight change(g) after day 7 at an intravenous dose of 12(mg/kg).; type: functional; procedure, shortened: as §1
Mus musculus [14] = assay: […] anticancer activity against B6D2F-1 mice bearing P388 leukemia measured by the average body weight(g) after day 1 at an intravenous dose of 18(mg/kg).
Mus musculus [15] = assay: […] anticancer activity against B6D2F-1 mice bearing P388 leukemia measured by the average weight change(g) after day 7 at an intravenous dose of 18(mg/kg).; type: functional; procedure, shortened: as §1
Mus musculus [16] = assay: […] anticancer activity against B6D2F-1 mice bearing P388 leukemia measured by the average weight change(g) after day 9 at an intravenous dose of 12(mg/kg).; type: functional; procedure, shortened: as §3
Mus musculus [17] = assay: […] anticancer activity against B6D2F-1 mice bearing P388 leukemia measured by the Average survival time(days) at an intravenous dose of 22(mg/kg).; type: functional; procedure, shortened: as §2
Mus musculus [18] = assay: […] anticancer activity against B6D2F-1 mice bearing P388 leukemia measured by the average body weight(g) after day 1 at an intravenous dose of 22(mg/kg).
Mus musculus [19] = assay: […] anticancer activity against B6D2F-1 mice bearing P388 leukemia measured by the average body weight(g) after day 1 at an intravenous dose of 30(mg/kg).
Mus musculus [20] = assay: […] anticancer activity against B6D2F-1 mice bearing P388 leukemia measured by the average weight change(g) after day 7 at an intravenous dose of 16(mg/kg).; type: functional; procedure, shortened: as §1
Mus musculus [21] = assay: […] anticancer activity against B6D2F-1 mice bearing P388 leukemia measured by the average weight change(g) after day 9 at an intravenous dose of 22(mg/kg).; type: functional; procedure, shortened: as §3
Mus musculus [22] = assay: […] anticancer activity against B6D2F-1 mice bearing P388 leukemia measured by the increase in lifespan at an intravenous dose of 30(mg/kg).; type: functional; procedure, shortened: as §2
Mus musculus [23] = assay: […] anticancer activity against 5 B6D2F-1 mice bearing P388 leukemia measured by the toxicity death at an intravenous dose of 16(mg/kg)..; type: organism-based; conditions: in vivo; procedure, shortened: as §2
Mus musculus [24] = assay: […] anticancer activity against 4 B6D2F-1 mice bearing P388 leukemia measured by the toxicity death at an intravenous dose of 30(mg/kg).; type: organism-based; conditions: in vivo; procedure, shortened: as §2
Mus musculus [25] = assay: […] anticancer activity against B6D2F-1 mice bearing P388 leukemia measured by the average weight change(g) after day 9 at an intravenous dose of 30(mg/kg).; type: functional; procedure, shortened: as §3
Mus musculus [26] = assay: […] anticancer activity against B6D2F-1 mice bearing P388 leukemia measured by the average weight change(g) after day 11 at an intravenous dose of 16(mg/kg).; type: functional; procedure, shortened: as §1
HL-60 [27] = assay: In vitro inhibition of human leukemic HL-60 cell growth in culture; type: functional, cell-based
Procedure, shortened: (§4)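 HL-60 cells were seeded at 5×10^4 cells/mL in RPMI 1640 with 10% heat-inactivated FBS, penicillin and streptomycin, at 37 °C in 5% CO2. Cells were exposed for 72 h to six or seven drug concentrations, run in duplicate. Viability was read by XTT-tetrazolium microculture absorbance, and IC50 was derived from median-effect plot analysis.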

Mus musculus [28] = assay: […] anticancer activity against B6D2F-1 mice bearing P388 leukemia measured by the average weight change(g) after day 11 at an intravenous dose of 30(mg/kg).; type: functional; procedure, shortened: as §1
Mus musculus [29] = assay: […] anticancer activity against B6D2F-1 mice bearing P388 leukemia measured by the average weight change(g) after day 11 at an intravenous dose of 22(mg/kg).; type: functional; procedure, shortened: as §1
Mus musculus [30] = assay: […] anticancer activity against B6D2F-1 mice bearing P388 leukemia measured by the increase in lifespan at an intravenous dose of 22(mg/kg).; type: functional; procedure, shortened: as §2
Mus musculus [31] = assay: […] anticancer activity against 5 B6D2F-1 mice bearing P388 leukemia measured by the toxicity death at an intravenous dose of 22(mg/kg).; type: organism-based; conditions: in vivo; procedure, shortened: as §2
Mus musculus [32] = assay: […] anticancer activity against B6D2F-1 mice bearing P388 leukemia measured by the average body weight(g) after day 1 at an intravenous dose of 16(mg/kg).
Mus musculus [33] = assay: […] anticancer activity against B6D2F-1 mice bearing P388 leukemia measured by the average weight change(g) after day 7 at an intravenous dose of 30(mg/kg).; type: functional; procedure, shortened: as §3
Mus musculus [34] = assay: […] anticancer activity against B6D2F-1 mice bearing P388 leukemia measured by the average survival time(days) at an intravenous dose of 16(mg/kg)..; type: functional; procedure, shortened: as §2
Mus musculus [35] = assay: […] anticancer activity against B6D2F-1 mice bearing P388 leukemia measured by the average weight change(g) after day 7 at an intravenous dose of 22(mg/kg).; type: functional; procedure, shortened: as §1
Mus musculus [36] = assay: […] anticancer activity against B6D2F-1 mice bearing P388 leukemia measured by the Average survival time(days) at an intravenous dose of 30(mg/kg).; type: functional; procedure, shortened: as §2
Mus musculus [37] = assay: […] anticancer activity against B6D2F-1 mice bearing P388 leukemia measured by the average weight change(g) after day 9 at an intravenous dose of 16(mg/kg).; type: functional; procedure, shortened: as §3
Mus musculus [38] = assay: […] anticancer activity against B6D2F-1 mice bearing P388 leukemia measured by the increase in lifespan at an intravenous dose of 16(mg/kg)..; type: functional; procedure, shortened: as §2
HL-60 [39] = assay: In vitro growth inhibition against human leukemia HL-60 cell line; type: functional, cell-based; procedure, shortened: as §4

COc1cc(NS(C)(=O)=O)ccc1Nc1c2ccccc2nc2ccccc12 [AMSACRINE]
Average weight change (Mus musculus [1]): -3.8 g | Average survival (Mus musculus [2]): 14.1 days | Average survival (Mus musculus [3]): 7.6 days | Average weight change (Mus musculus [4]): -3.2 g | Increase in life-span (Mus musculus [5]): 120% | Increase in life-span (Mus musculus [6]): 19% | Body weight (Mus musculus [7]): 22.8 g | Body weight (Mus musculus [8]): 22.7 g | Average weight change (Mus musculus [9]): -2.1 g | Average survival (Mus musculus [10]): 12.2 days | Average weight change (Mus musculus [11]): 0.1 g | Increase in life-span (Mus musculus [12]): 91% | Average weight change (Mus musculus [13]): -0.7 g | Body weight (Mus musculus [14]): 24.5 g | Average weight change (Mus musculus [15]): -4.3 g | Average weight change (Mus musculus [16]): -1.4 g

Nc1cc(CO)cc(Nc2c3ccccc3nc3ccccc23)c1
Average survival (Mus musculus [17]): 21.1 days | Body weight (Mus musculus [18]): 23.8 g | Body weight (Mus musculus [19]): 22.6 g | Average weight change (Mus musculus [20]): 0.8 g | Average weight change (Mus musculus [21]): -1.5 g | Increase in life-span (Mus musculus [22]): 240% | Toxicity related death (Mus musculus [23]): 0 | Toxicity related death (Mus musculus [24]): 0 | Average weight change (Mus musculus [25]): -0.1 g | Average weight change (Mus musculus [26]): -2.1 g | IC50 (HL-60 [27]): 27 nM | Average weight change (Mus musculus [28]): -0.2 g | Average weight change (Mus musculus [29]): -2.8 g | Increase in life-span (Mus musculus [30]): 230% | Toxicity related death (Mus musculus [31]): 0 | Body weight (Mus musculus [32]): 23.3 g | Average weight change (Mus musculus [33]): 0.2 g | Average survival (Mus musculus [34]): 14.9 days | Average weight change (Mus musculus [35]): -1.3 g | Average survival (Mus musculus [36]): 21.8 days | Average weight change (Mus musculus [37]): -0.5 g | Increase in life-span (Mus musculus [38]): 133%

CCOC(=O)Nc1cc(CO)cc(Nc2c3cccc(C)c3nc3c(C(=O)NCCN(C)C)cccc23)c1
IC50 (HL-60 [39]): 2.3 nM
